NCF1 inh: p47phox (human) inhibition; AID 1274; inhibition, % at 24.7 µM; 0.53% of 220,000 active; p47phox/p22phox peptide binding, fluorescence polarization, 2 h;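 active means inhibition above about 30%, limit read from the data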;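 further: 0% = p47phox with labelled peptide and 100% = labelled peptide alone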
MDM2 E3 inh: inhibitors of human Mdm2 E3 ubiquitin ligase | 0.11% of 210,000 active | signal enhancement, % at 5 µM | cell-based MDM2 ubiquitination luciferase reporter, 2 h; 0 = plate control, 100 = twice control, blank-subtracted;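 active means signal enhancement of 30% or more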;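 further: luminescence tracks abundance of the self-degrading MDM2-luciferase fusion protein; higher signal means inhibition of MDM2 E3 ligase activity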
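System: stable MDM2–luciferase fusion reporter cells / Input: 2000 cells seeded into each well / Schedule: 4 h settle plus 2 h compound, 37 °C / Compound: single-point 5 µM / Buffer or medium: cells held in DMEM / Benchmarks: control and blank well means / Evaluation: percent signal gain over controls, blank-subtracted / Measured by: luciferase luminescence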
Tb hexokinase: T. brucei hexokinase 1 inhibition; 0.11% of 220,000 active; inhibition, % at 10 µM; recombinant TbHK1, G6PDH-coupled NADH A340;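 active means inhibition of 50% or more in the single-dose primary screen; inactive means inhibition below 50%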
Rad51 HR inh: blocks human Rad51 in homologous recombination. Q06609. hRad51 DNA strand exchange, fluorescence dequenching. inhibition, % at 10 µM. 0.085% of 200,000 active;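 active means inhibition above 40% at the single screening dose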;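 further: 0% = DMSO control wells and 100% = blanks with heterologous ssDNA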
Target sequence (Q06609 whole entry, looked up): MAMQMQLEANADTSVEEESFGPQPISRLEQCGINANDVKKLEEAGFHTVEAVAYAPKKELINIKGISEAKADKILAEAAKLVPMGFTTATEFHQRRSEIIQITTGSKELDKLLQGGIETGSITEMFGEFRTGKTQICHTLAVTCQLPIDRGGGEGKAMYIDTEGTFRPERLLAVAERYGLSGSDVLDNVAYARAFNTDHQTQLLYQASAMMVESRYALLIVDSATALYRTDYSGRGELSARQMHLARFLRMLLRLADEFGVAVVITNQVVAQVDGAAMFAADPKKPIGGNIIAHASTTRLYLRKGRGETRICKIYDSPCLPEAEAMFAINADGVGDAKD
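Material: hRad51 filaments on single-stranded DNA; Reagent: Donor/quencher-labelled 47-bp dsDNA substrate; Compound: 10 µM final, single point; Schedule: 37 °C 15-min filament assembly, 30-min compound preincubation, 15-min exchange; Technique: FRET fluorescence, excitation 485 nm, emission 520 nm; Benchmarks: control wells and blank wells on each plate.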
G6PDH ctr: Leuconostoc glucose-6-phosphate dehydrogenase inhibition, counter-screen. shares compounds with Tb hexokinase. purified G6PDH, NADH absorbance, 1 h. inhibition, % at 10 µM. 7% of 210 active. AID 2516;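 active means at least 50% inhibition in the glucose-6-phosphate dehydrogenase coupled counterscreen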
TbHK1 confirm: confirmation of Trypanosoma brucei hexokinase 1 inhibitors | AID 2560 | inhibition, % at 10 µM | shares compounds with Tb hexokinase | recombinant TbHK1, G6PDH-coupled NADH A340 absorbance | 10% of 210 active;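 active means inhibition of at least 50% in both of the two screening runs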;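 further: 0% and 100% set by the maximum and minimum signal control wells on each plate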
Starred values were filed as active, the others as inactive. An excerpt weighted towards active compounds, which were near 0.75% of everything screened.

For O=C(O)COc1ccccc1/C=N/NC(=O)c1cccc(S(=O)(=O)N2CCOCC2)c1 the results were NCF1 inh -2, MDM2 E3 inh -4, Tb hexokinase -6 and Rad51 HR inh 8.
Screening CCN(CC)S(=O)(=O)c1ccc(OC)c(NC(=S)Nc2cccc(C)c2C)c1 returned NCF1 inh 0, MDM2 E3 inh -10, Tb hexokinase 33 and Rad51 HR inh 9.
`CCN(CC)c1ccc(/C=C2\CCC(/C=C(\C#N)C(=O)Nc3ccccc3F)=C2N2CCOCC2)cc1` gave NCF1 inh 120*, MDM2 E3 inh -10, Tb hexokinase -14 and Rad51 HR inh 8.
Cc1ccc(N2C(=O)CSC2c2cccnc2)cc1F (stereo not drawn) was read as NCF1 inh -1, MDM2 E3 inh -7, Tb hexokinase 55*, Rad51 HR inh -12, G6PDH ctr -2 and TbHK1 confirm 2.
`O=[N+]([O-])CC(=Nc1ccc(F)cc1)N/N=C\c1oc(O)c2ccccc12` gave NCF1 inh -27, Tb hexokinase -18 and Rad51 HR inh -9.
`COc1cc(NC(=S)NC(=O)c2ccco2)ccc1NC(=O)C(C)C` gave NCF1 inh 0, MDM2 E3 inh -10, Tb hexokinase -9 and Rad51 HR inh 7.
For O=S(=O)(NC1CC1)c1ccc(S(=O)(=O)N(Cc2ccccn2)C2CC2)cc1 the results were NCF1 inh 4, MDM2 E3 inh -9, Tb hexokinase 7 and Rad51 HR inh 9.
Screening CCOc1ccc2noc3c2c1C(=O)c1ccccc1-3 returned NCF1 inh 44*, MDM2 E3 inh 4, Tb hexokinase 15 and Rad51 HR inh -5.
`COCCn1c(=NC(=O)CSC(C)=O)sc2cc(F)ccc21` gave NCF1 inh -3, MDM2 E3 inh -6, Tb hexokinase -9 and Rad51 HR inh 83*.
Screening CC1CCC(NC(=O)c2ccc(CS(=O)(=O)Cc3ccccc3F)o2)CC1 (stereo not drawn) returned NCF1 inh -14, MDM2 E3 inh -16, Tb hexokinase 61*, Rad51 HR inh 4, G6PDH ctr -4 and TbHK1 confirm 7.
O=c1ncc(F)c[nH]1 was read as Rad51 HR inh -18.
Cc1ccc(-c2cc(Cc3ccc(F)cc3)c(=O)[nH]n2)cc1 was read as NCF1 inh -9, MDM2 E3 inh 7 and Tb hexokinase -3.
`Cn1c(SCc2ccc(C#N)cc2)nnc1-c1cccc(Cl)c1` gave NCF1 inh -7, MDM2 E3 inh -32, Tb hexokinase 55*, Rad51 HR inh -9, G6PDH ctr -12 and TbHK1 confirm 20.
Screening CCc1cccc(NC(=O)NC2CCCCC2)c1 returned NCF1 inh -17, MDM2 E3 inh -3, Tb hexokinase 60*, Rad51 HR inh -3, G6PDH ctr -5 and TbHK1 confirm 5.
For CN(C)S(=O)(=O)c1ccc(NC(=O)COC(=O)C2CC3CCCC(C2)C3=O)cc1 (stereo not drawn) the results were NCF1 inh -3, MDM2 E3 inh 6, Tb hexokinase 0 and Rad51 HR inh 14.
For C1CCN=C(Nc2nn[nH]n2)CC1 the results were NCF1 inh -13, MDM2 E3 inh -23, Tb hexokinase 55*, Rad51 HR inh 4, G6PDH ctr -5 and TbHK1 confirm -10.
`CCOc1ccc(N2CC(=O)N/C2=N\c2nc(C)cc(C)n2)cc1` gave NCF1 inh -10, MDM2 E3 inh -33, Tb hexokinase 69*, Rad51 HR inh 0, G6PDH ctr -9 and TbHK1 confirm -8.
O=C(CN1CCN(Cc2ccc(F)cc2)C1=O)NC1CCCC1 was read as NCF1 inh -9, MDM2 E3 inh 3, Tb hexokinase 1 and Rad51 HR inh 5.
For O=C(Cn1c(O)c(/C=C2\C=Nc3ccc(Br)cc32)sc1=O)N1CCCC1 the results were NCF1 inh 39*, MDM2 E3 inh -9 and Tb hexokinase -29.
Screening CCOc1cc(C=O)cc(Br)c1OCC(N)=O returned NCF1 inh -12, MDM2 E3 inh -6, Tb hexokinase -2 and Rad51 HR inh 16.
For CCCC12CN3CC(CCC)(CN(C1)C3c1ccco1)C2=O (stereo not drawn) the results were NCF1 inh 4, MDM2 E3 inh -11 and Tb hexokinase -8.
`CCOC(=O)c1sc(=S)n(-c2ccccc2)c1N` gave NCF1 inh 4, MDM2 E3 inh 13, Tb hexokinase -17 and Rad51 HR inh -5.
Screening CC(=O)NS(=O)(=O)c1ccc(NC(=O)c2ccc3c(c2)C(=O)N(CCC(C)C)C3=O)cc1 returned NCF1 inh 59*, MDM2 E3 inh -2, Tb hexokinase 0 and Rad51 HR inh 12.
`Nn1c(SCc2cccc(F)c2)nnc1-c1ccncc1` gave NCF1 inh -7, MDM2 E3 inh -14 and Tb hexokinase -5.
For O=[N+]([O-])c1ccccc1-c1ccc(/C=N/n2cnnc2)o1 the results were NCF1 inh -7, MDM2 E3 inh -3, Tb hexokinase -34 and Rad51 HR inh -2.
`Cc1cc(=O)[nH]c(N/N=C/c2c(O)n(-c3ccccc3)c(=O)c3ccccc23)n1` gave NCF1 inh 2, MDM2 E3 inh -2, Tb hexokinase 56*, Rad51 HR inh -22, G6PDH ctr -57 and TbHK1 confirm -23.
For CC(C)(O)c1ccccc1CC[C@@H](SCC1(CC(=O)O)CC1)c1cccc(/C=C/c2ccc3ccc(Cl)cc3n2)c1 the results were Rad51 HR inh 4.
`O=C(COC(=O)Cc1cccc(C(F)(F)F)c1)NCC1CCCO1` (stereo not drawn) gave NCF1 inh 65*, MDM2 E3 inh -9, Tb hexokinase 6 and Rad51 HR inh 3.
For CCCCN1C(=O)/C(=C/C=C2\SCCN2C)SC1=S the results were NCF1 inh 54*, MDM2 E3 inh -5 and Tb hexokinase -9.
For CC(=O)c1cccc(NC(=O)C(CC(C)C)NC(=O)C2CCCCC2)c1 (stereo not drawn) the results were NCF1 inh 1, MDM2 E3 inh -4, Tb hexokinase -2 and Rad51 HR inh 11.

Compound activity: PubChem BioAssay, several laboratories
